{
  "source": "paper PMC10085944",
  "about": "(Clinical Pharmacokinetics, 2023)",
  "key": {"[1]": {"test": "Safety and tolerability assessment in the Phase 1 renal impairment trial", "assay_type": "in vivo, human", "procedure,_shortened": "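Subjects admitted the day before a single 10 mg SC abdominal dose, kept on site for the first 3 days, then seen as outpatients daily to Day 8, with follow-up on Day 11. Ongoing monitoring covered AE recording (MedDRA preferred terms), vital signs, 12-lead ECGs, clinical laboratory tests, physical examinations and injection-site reactions.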"}, "[2]": {"conditions": "SC; slow release of M1 and M2 from the SC depot; cited from earlier work"}, "[3]": {"conditions": "cited from earlier work"}, "[4]": {"conditions": "SBS patients; dose reduction by 50% recommended; cited from earlier work"}},
  "note": "Where two headings read alike, the source gives them in different places.",
  "data": [
    {"substance": "Glepaglutide", "values": [
      {"measurement": "serious AEs, deaths, or AEs leading to trial withdrawal", "setting": "[1]; 16 subjects, single SC dose glepaglutide 10 mg", "value": "no serious AEs, deaths, or AEs leading to trial withdrawal"},
      {"measurement": "total number of AEs (all non-serious and mild)", "setting": "[1]; reported in 3 of 16 subjects, single SC dose 10 mg", "value": 6},
      {"measurement": "overall safety and tolerability", "setting": "[1]; single SC dose 10 mg, normal renal function and severe renal impairment or ESRD", "value": "safe and well tolerated"},
      {"measurement": "effective half-life", "setting": "[2]", "value": 88.3, "unit": "h"}
    ]},
    {"substance": "native GLP-2: 33-amino acid intestinal growth factor secreted in response to nutrient intake", "values": [
      {"measurement": "half-life", "setting": "[3]; native GLP-2, in vivo", "value": "5 to 7", "unit": "min"}
    ]},
    {"substance": "teduglutide", "values": [
      {"measurement": "half-life", "setting": "[3]; teduglutide", "value": "approximately 2 h"},
      {"measurement": "AUC0–∞ and Cmax in moderate or severe renal impairment/ESRD", "setting": "[4]", "value": "elevated"}
    ]}
  ]
}
